miR-122 sensor: miR-122 inhibition in Huh7 cells. Huh7 miR-122 Renilla luciferase sensor, 48 h; neutral wells = 0, positive control = 100. 340,000 compounds, 0.3% hits. activation (reporter increase), % at 12.5 µM;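 active = mean replicate activation score at least 90 and every replicate individually at or above 90; inconclusive = only one of the two criteria met; inactive = neither criterion met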;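 note: higher luciferase means less miR-122 activity so hits act as miR-122 inhibitors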
DENV2 CPE rescue: protects cells from dengue virus 2 cytopathic effect; DENV2-infected cells, cytopathic effect rescue, plate reader; CPE inhibition, % at 9.99 µM; 350,000 compounds, 1.7% hits; in the data active = CPE inhibition above about 20%, passing the limit was not always enough; inconclusive = no clear call, values can overlap the other calls; tested in BHK-21 cells;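 note: 0% = median of neutral control wells and 100% = median of positive control wells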
E-sel inducer: induces E-selectin expression in human endothelial cells | P16581 | HUVEC E-selectin immunofluorescence imaging; normalized: neutral wells 0, TNF-alpha wells 100 | activation, % at 7.58 µM | 260,000 compounds, 0.37% hits | AID 686992;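 active = mean E-selectin-positive cell signal at least 10% of the positive control, reached in at least 60% of replicates, without over 20% cell loss; inconclusive = no rule given, readout overlaps actives, possibly toxicity-flagged; inactive = the rest, including those meeting only one limit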
Target sequence (P16581 whole entry, looked up): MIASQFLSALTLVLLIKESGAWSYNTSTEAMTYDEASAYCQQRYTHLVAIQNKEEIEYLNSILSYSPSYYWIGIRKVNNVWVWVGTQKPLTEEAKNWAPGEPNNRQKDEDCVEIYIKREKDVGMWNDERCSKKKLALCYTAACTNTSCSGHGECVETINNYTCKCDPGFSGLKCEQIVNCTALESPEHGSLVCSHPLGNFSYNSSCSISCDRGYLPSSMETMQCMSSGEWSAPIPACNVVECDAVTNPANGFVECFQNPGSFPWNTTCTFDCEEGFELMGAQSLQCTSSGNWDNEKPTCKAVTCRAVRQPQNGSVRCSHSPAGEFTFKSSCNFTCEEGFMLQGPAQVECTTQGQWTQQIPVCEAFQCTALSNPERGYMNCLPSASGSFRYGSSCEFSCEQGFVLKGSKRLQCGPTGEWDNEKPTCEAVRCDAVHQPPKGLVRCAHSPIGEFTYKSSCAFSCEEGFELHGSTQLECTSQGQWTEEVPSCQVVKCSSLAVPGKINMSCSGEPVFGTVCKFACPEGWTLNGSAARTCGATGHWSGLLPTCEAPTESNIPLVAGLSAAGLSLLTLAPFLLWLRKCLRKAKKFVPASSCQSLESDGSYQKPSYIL
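Test system: HUVEC | Signal: Immunofluorescence imaging | Read-out: Percent E-selectin-positive cells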
Cneo AK release: Cryptococcus neoformans lysis via adenylate kinase release. C. neoformans lysis, adenylate kinase release luminescence, 4 h; normalised: neutral wells 0, clomiphene wells 100. lysis activity, % at 15 µM. 360,000 compounds, 0.2% hits;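 active = mean lysis activity across replicates of at least 80%, whatever share of replicates individually reach that level; inactive = mean lysis activity below 80%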
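Test system: log-phase Cryptococcus neoformans yeast cells; Quantity: yeast cell density of 5 × 10^6 cells/mL; Buffer or medium: YPD; Doses: single compound concentration per well; Timing: 4 h at 37 °C static, read 1 h later; Measured by: AK luminescence; Read-out basis: lysis from increased AK signal; Control set: Clomiphene as positive control.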
rRNA inh HTS: selective bacterial rRNA inhibition in E. coli; E. coli WT GFP vs humanized-ribosome RFP mutants, fluorescence, 24 h; active compounds read low; DMSO median 0, no signal -100; GFP signal change (wild-type ribosome), % (test concentration not listed); 350,000 compounds, 1.6% hits; AID 720706;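 active = significant combined selectivity score with lowered wild-type GFP, culture density cut under 30%, mutant RFP and density less affected; inactive = any of these conditions unmet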
The depositor's hits bear a star; ? = inconclusive; . = no result shown; [ ] = another dose, or the depositor's remark. Most compounds without a hit are left out; they make up all but 3.1% or so of the library.

SMILES	miR-122 sensor	DENV2 CPE rescue	E-sel inducer	Cneo AK release	rRNA inh HTS
C[n+]1c(-c2ccccc2)cc2c(=Cc3ccc([N+](=O)[O-])cc3)c3ccccc3n21	.	-5	122*	.	-18
C/C(=N\NC(=O)c1ccccc1O)c1cccc(NC(=O)c2ccccc2)c1	6	3	-2	-3	-39
COc1ccc2c3c([nH]c2c1)[C@@H](CO)N(C(=O)c1ccncc1)CC31CCN(C(=O)c2ccncc2)CC1	.	-8	0	.	3
COC(=O)C1=C(C)N(Cc2ccccc2)C(=S)NC1c1cccc(OC)c1 (stereo not drawn)	.	-8	4	.	-29*
COc1ccc(CCNc2nc(-c3ccncc3)cs2)cc1OC	7	-3	0	.	-27*
COc1ccc2[nH]c3c(c2c1)CCN1C(=O)C(CC(=O)NCc2ccco2)C[C@H](C(=O)N2CCCCC2)[C@@]31C (stereo partly drawn)	-3	-5	0	6	4
C[C@H](CO)N1C[C@H](C)[C@H](CN(C)C(=O)C2CCC2)Oc2ncc(C3=CCCC3)cc2C1=O	22[16.7 µM]	30*	0	3	6
O=C1CN(S(=O)(=O)c2ccccc2)C[C@@H]2[C@H](c3ccc(C#Cc4ccccc4)cc3)[C@H](CO)N12	.	3	-1	.	2
CCOc1ccc(/C=N/NC(=S)NC2CC3CCC2C3)cc1 (stereo not drawn)	7	0	2	29	-17*
CCOc1ccc(NN=C(C(=O)OC)C(=O)OC)c([N+](=O)[O-])c1	-2	37*	0	9	14
O=C(NC[C@H]1[C@@H](c2ccccc2)[C@@H](CO)N1C(=O)Cc1cccnc1)C1CCC1	7[16.7 µM]	26	0	0	2
C[C@H]1CN([C@@H](C)CO)C(=O)c2cc(NS(=O)(=O)c3cn(C)cn3)ccc2O[C@H]1CN(C)C(=O)NC1CCCCC1	-2[16.7 µM]	?	0	-3	5
C[C@H](CO)N1C[C@H](C)[C@@H](CN(C)C(=O)CCC(F)(F)F)OCCCC[C@H](C)Oc2ccc(NS(=O)(=O)c3cn(C)cn3)cc2C1=O	10[16.7 µM]	0	0	-2	1
CCC(=O)N1CC2(CCN(Cc3cncnc3)CC2)c2c([nH]c3cc(OC)ccc23)[C@@H]1CO	.	-1	0	.	1
O=C1/C(=C/c2cccs2)SC(=S)N1CC(=O)N1CCCCC1CCO (stereo not drawn)	.	-5	.	2	-25*
C[C@@H]1CN([C@@H](C)CO)C(=O)Cc2cc(NC(=O)Nc3ccccc3)ccc2O[C@H]1CN(C)S(=O)(=O)c1cccs1	-6[16.7 µM]	25*	0	2	-2
COc1cccc(CNC(=O)[C@H]2[C@H](CO)[C@H]3Cn4c(ccc(-c5ccncc5)c4=O)[C@H]3N2C)c1	.	138*	0	0	-2
C[C@H]1CCCCO[C@@H](CN(C)C(=O)Nc2ccccc2)[C@@H](C)CN([C@@H](C)CO)C(=O)c2cc(NS(=O)(=O)c3ccc(F)cc3)ccc2O1	.	.	.	.	-4
CC(C)C#Cc1ccc2c(c1)O[C@@H](CN(C)C(=O)Cc1ccccn1)[C@@H](C)CN([C@H](C)CO)S2(=O)=O	-6[16.7 µM]	-1	0	-1	2
CC(=O)c1ccc2noc(-c3ccc(Cl)cc3)c2c1	3	-1	.	.	7
CO[C@H]1CN(C)C(=O)c2ccc(NC(=O)Nc3cc(F)ccc3F)cc2OC[C@@H](C)N(C(=O)c2ccccn2)C[C@H]1C	.	38*	0	-1	-2
O=C(C[C@H]1CC[C@@H]2[C@H](COC[C@H](O)CN2S(=O)(=O)c2ccccc2)O1)NCCN1CCCC1	.	28*	0	.	-1
C[C@@H]1CN([C@@H](C)CO)C(=O)c2cc(NC(=O)Cc3cn(C)c4ccccc34)ccc2O[C@H]1CN(C)C(=O)Nc1ccccc1	2[16.7 µM]	35*	0	2	-1
C[C@H]1CN([C@@H](C)CO)C(=O)c2cc(C3=CCCC3)cnc2O[C@H]1CN(C)C(=O)c1ccccc1	3[16.7 µM]	2	0	0	5
COc1ccc(S(=O)(=O)N2CCCCN3[C@@H](CO)[C@H](c4ccc(C#CC(C)C)cc4)[C@@H]3C2)cc1	2[16.7 µM]	-25	0	4	-46*
SMILES	miR-122 sensor	DENV2 CPE rescue	E-sel inducer	Cneo AK release	rRNA inh HTS
COc1ccc(-c2oc3ccccc3c2C#Cc2cncn2C)cc1	-4	70*	0	-3	11
CC1CCN(c2nc(-c3cccnc3)nc3scc(-c4ccccc4)c23)CC1	.	-4	.	.	8
CC(C)(C)SCCNC(=O)CN(c1ccc(F)cc1)S(=O)(=O)c1ccccc1	6	0	-1	210*	-46
CN(C)c1ccc(C=c2c3cc(O)ccc3n3c2cc(-c2ccccc2)[n+]3C)cc1	.	-4	139*	.	20
CC(C)NC(=O)N(C)C[C@@H]1OCc2cnnn2CCCC(=O)N([C@@H](C)CO)C[C@@H]1C	-3[16.7 µM]	7	1	-3	4
CCCNC(=O)N1CCC2(CC1)CN(C(C)=O)[C@@H](CO)c1[nH]c3cc(OC)ccc3c12	.	.	.	.	2
CCC(=O)Nc1ccc2c(c1)C(=O)N(C)C[C@H](OC)[C@@H](C)CN[C@H](C)CO2	8[16.7 µM]	12	0	84*	3
C[C@@H]1CN([C@H](C)CO)C(=O)c2cc(/C=C/c3ccccc3)cnc2O[C@@H]1CN(C)S(C)(=O)=O	3[16.7 µM]	-3	-1	87*	-1
C[C@@H]1CCCCO[C@H](CN(C)Cc2ccc(C(F)(F)F)cc2)[C@@H](C)CN([C@@H](C)CO)C(=O)c2cc(NS(=O)(=O)c3ccc(Cl)cc3)ccc2O1	-3[16.7 µM]	3	0	3	-1
Cc1ccc(S(=O)(=O)N(C)C[C@H]2Oc3ccc(NC(=O)Nc4ccccc4)cc3CC(=O)N([C@H](C)CO)C[C@@H]2C)cc1	-7[16.7 µM]	-12	.	-2	2
CC(=O)c1cccc(NC(=O)c2ccc(N(C)S(C)(=O)=O)cc2)c1	2	.	.	1	.
C[C@H](CO)N1C[C@H](C)[C@H](CN(C)C(=O)NC2CCCCC2)Oc2c(NC(=O)Nc3ccc(F)cc3)cccc2C1=O	-3[16.7 µM]	8	-6	-8	-5
CCCC#Cc1ccc([C@H]2[C@H](CO)N3C(=O)CN(C(=O)c4cccc(F)c4)C[C@@H]23)cc1	.	.	.	.	5
C[C@H]1CCCCO[C@H](CN(C)Cc2ccc(C(F)(F)F)cc2)[C@@H](C)CN([C@@H](C)CO)C(=O)c2cc(NC(=O)c3ccncc3)ccc2O1	9[16.7 µM]	0	1	-1	3
C[C@@H]1CN([C@@H](C)CO)C(=O)c2c(c3ccccc3n2C)-c2ccccc2CO[C@H]1CN(C)Cc1cccc(O)c1	.	25*	0	.	1
CSc1nc(SC(C)C(=O)O)c2c3c(sc2n1)COC(C)(C)C3 (stereo not drawn)	-2	-5	.	-1	-23*
O=[N+]([O-])c1ccc(N2CCC(O)CC2)nc1	.	4	0	.	1
Cc1ccc(-c2ccc3c(c2)O[C@@H](CN(C)Cc2ccc(F)cc2)[C@@H](C)CN([C@@H](C)CO)S3(=O)=O)cc1	-4[16.7 µM]	-15	0	-8	-7
CCS(=O)(=O)N1CCCCN2[C@H](C1)[C@H](c1ccc(C#Cc3ccccn3)cc1)[C@@H]2CO	1[16.7 µM]	52*	0	3	-5
COc1cccc(S(=O)(=O)N2CC[C@@H]3[C@@H](CO)Nc4ccc(C#Cc5ccccc5)cc4[C@@H]32)c1	14[16.7 µM]	-10	0	4	2

Source: PubChem BioAssay
